Test results reported in ChEMBL document CHEMBL1159005, “Inhibitory effects of flavonoids on Moloney murine leukemia virus reverse transcriptase activity” (J Nat Prod, 1992).

What was measured:
[1] = tested on: Moloney murine leukemia virus; experiment: Inhibition of Moloney murine leukemia virus reverse transcriptase using (ribocytidylic acid)n(deoxyguanylic acid)12-18 as template primer by liquid scintillation counting
Outline: (§1)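 30 μl mix of 50 mM Tris-HCl pH 8.3, 75 mM KCl, 10 mM DTT, 3 mM MgCl₂, 3 μg nuclease-free BSA, 0.5 μg template-primer, 2 mM dTTP or dGTP with 0.5 μCi matching [³H]-dNTP, and 5 units MMLV RT. Incubated 37° for 30 min, stopped with EDTA. Duplicate aliquots spotted on DE-81 paper, washed, and counted by liquid scintillation.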

[2] = tested on: Moloney murine leukemia virus; experiment: Inhibition of Moloney murine leukemia virus reverse transcriptase using (riboadenylic acid)n(deoxythymidylic acid)12-18 as template primer by liquid scintillation counting; outline: as §1
[3] = Selectivity for Moloney murine leukemia virus reverse transcriptase over Escherichia coli DNA polymerase 1

Row | SMILES | ID50 [1] [µM] | ID50 [2] [µM] | fold change (FC) [3]
1 | Oc1cc(O)c2c(c1)O[C@H](c1ccc(O)c(O)c1)[C@H](O)C2 | 2.65 | 2.58 | 
2 | O=C1CC(c2ccccc2)Oc2ccccc21 (stereo not drawn) | > 446 | > 446 | 
3 | C[C@H]1O[C@@H](Oc2c(-c3cc(O)c(O)c(O)c3)oc3cc(O)cc(O)c3c2=O)[C@@H](O)[C@@H](O)[C@@H]1O | 9.69 | 10.1 | 
4 | O=C1c2c(O)cc(O)cc2OC(c2ccc(O)c(O)c2)C1O (racemic) | 2.46 | 2.43 | 10
5 | C[C@@H]1O[C@@H](OC[C@H]2O[C@@H](Oc3c(-c4ccc(O)c(O)c4)oc4cc(O)cc(O)c4c3=O)[C@H](O)[C@@H](O)[C@@H]2O)[C@H](O)[C@H](O)[C@H]1O | 7.33 | 7.27 | 
6 | Oc1cc(O)c2c(c1)O[C@H](c1ccc(O)c(O)c1)[C@@H](O)C2 | 2.86 | 2.75 | 
7 | O=c1c(O)c(-c2ccc(O)cc2)oc2cc(O)cc(O)c12 | 1.29 | 1.22 | 10
8 | O=c1c(O)c(-c2ccc(O)cc2O)oc2cc(O)cc(O)c12 | 1.01 | 1.03 | 10
9 | O=c1c(O)c(-c2cc(O)c(O)c(O)c2)oc2cc(O)cc(O)c12 | 0.28 | 0.25 | 10
10 | O=c1c(O)c(-c2ccc(O)c(O)c2)oc2cc(O)ccc12 | 0.24 | 0.28 | 
11 | COc1ccc([C@@H]2CC(=O)c3c(O)cc(O)cc3O2)cc1O | 22.1 | 20.9 | 
12 | O=c1c(O)c(-c2ccccc2)oc2ccccc12 | > 420 | > 420 | 
13 | O=c1c(O)c(-c2ccc(O)c(O)c2)oc2cc(O)cc(O)c12 | 0.17 | 0.2 | 10
14 | O=c1cc(-c2ccccc2)oc2cc(O)ccc12 | > 420 | > 420 | 
